Shown are actives, neighbours in structure and some others; about 2.3% of the full set was active somewhere.
Statin myotox sup = protects C2C12 myotubes from simvastatin toxicity; ATP luminescence, 48 h; scaled: DMSO 0, geranylgeraniol control 100; rescue of ATP level, % at 7.49 µM; 330,000 compounds, 0.78% hits; AID 602340;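 active means mean ATP rescue above about 67%, or every replicate alone reaching that limit, limit read from the data, passing the limit was not always enough; inconclusive means no clear call, values can overlap the other calls; inactive means mean under the limit and some replicate under it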;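 further: myotubes were challenged with 10 µM simvastatin during compound exposure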
F508del corr = CFTR F508del correction in bronchial cells; 350,000 compounds, 0.36% hits; AID 720511; CFBE cells, YFP halide quenching; stimulated with forskolin plus potentiator P3; % fluorescence drop versus neutral controls; activity (quench increase), % at 7.58 µM;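 active means mean added fluorescence quench of at least 8% versus neutral control, with both replicates also reaching 8%; inconclusive means only one of the mean or replicate conditions met; inactive means mean below 8% and not both replicates reaching 8%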;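 further: cells transiently co-express mutant CFTR-F508del with the halide-sensitive YFP; corrector assay measuring rescue of mutant channel to the surface after 24 h compound exposure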
DENV2 CPE rescue = DENV2-induced cell death inhibition; DENV2-infected cells, cytopathic effect rescue, plate reader; CPE inhibition, % at 9.99 µM; 350,000 compounds, 1.7% hits; AID 651640; in the data active means CPE inhibition above about 20%, passing the limit was not always enough; inconclusive means no clear call, values can overlap the other calls; tested in BHK-21 cells;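 further: 0% = median of neutral control wells and 100% = median of positive control wells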
Cneo AK release = causes C. neoformans cell lysis | adenylate kinase release luminescence, 4 h; normalised: neutral wells 0, clomiphene wells 100 | lysis activity, % at 15 µM | 360,000 compounds, 0.2% hits;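 active means mean lysis activity across replicates of at least 80%, whatever share of replicates individually reach that level; inactive means mean lysis activity below 80%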
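Assay system: Cryptococcus neoformans yeast cells / Dosing: single-point compound dose / Timing: 4 h at 37 °C static, read 1 h later / Measured by: luminescence of released adenylate kinase using an AK detection reagent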
PDI inh = blocks human protein disulfide isomerase activity | inhibition, % at 10 µM | PDI insulin aggregation turbidity, A650, 90 min | P07237 | 350,000 compounds, 0.052% hits;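 active means mean inhibition across replicates of 30% or more, whatever share of single replicates reach that level; inconclusive means mean inhibition below 30% while every single replicate reaches 30%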
Target sequence (P07237 whole entry, looked up): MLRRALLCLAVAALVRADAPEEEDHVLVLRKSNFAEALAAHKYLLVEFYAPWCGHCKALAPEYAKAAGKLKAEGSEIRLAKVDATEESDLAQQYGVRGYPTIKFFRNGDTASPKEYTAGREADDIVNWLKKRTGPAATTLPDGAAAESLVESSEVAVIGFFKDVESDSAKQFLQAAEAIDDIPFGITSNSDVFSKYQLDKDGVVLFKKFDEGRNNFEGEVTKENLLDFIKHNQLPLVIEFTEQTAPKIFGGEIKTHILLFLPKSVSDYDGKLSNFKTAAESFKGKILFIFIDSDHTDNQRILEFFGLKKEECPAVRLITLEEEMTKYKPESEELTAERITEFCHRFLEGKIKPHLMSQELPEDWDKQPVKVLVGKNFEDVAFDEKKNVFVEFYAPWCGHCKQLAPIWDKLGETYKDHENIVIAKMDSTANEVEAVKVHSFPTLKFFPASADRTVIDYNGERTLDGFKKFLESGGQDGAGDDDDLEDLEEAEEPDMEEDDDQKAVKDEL
ERp5 inh = blocks human ERp5 reductase activity on insulin | Q15084 | ERp5 insulin aggregation, absorbance 650 nm, 90 min | inhibition, % at 9.99 µM | 350,000 compounds, 0.05% hits | AID 651711;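 active means mean replicate inhibition above about 25%, with every replicate also reaching it, limit read from the data, passing the limit was not always enough; inconclusive means only one of those two criteria met; inactive means neither criterion met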
* = called active by the depositor; ? = inconclusive; nt = not tested or not shown; ! = a repeat was not active.

SMILES	Statin myotox sup	F508del corr	DENV2 CPE rescue	Cneo AK release	PDI inh	ERp5 inh
COc1ccc(N=C2C(=O)N3CCCc4cccc2c43)cc1	nt	12*	16	nt	0	22
Cc1cccc(NC(=O)CN2CCN(C(=O)c3cc(C4CC4)nn3-c3ccccc3)CC2)c1C	3	2	62*	3	-6	1
C[C@H](O)[C@@H]1CN2CCc3c([nH]c4ccccc34)[C@@H]2C[C@@H]1N(C)C(=S)Nc1ccc(C#N)cc1	5	2	25*	3	nt	-1
C[C@H]1CN([C@@H](C)CO)C(=O)c2cc(NC(=O)CCCCCC(=O)Nc3ccccc3N)ccc2O[C@H]1CN(C)C(=O)Nc1ccc(C(F)(F)F)cc1	41	0	-6	52	nt	10
Cc1cccc(NC(=S)NC2CC3C=CC2C3)c1 (stereo not given)	100*	-2	-2	19	5	2
CC(C)(C)CC(=O)NC(=S)NCCc1ccccc1	-22	2	-6	100*	0	0
C[C@@H]1CCCCO[C@H](CN(C)S(=O)(=O)c2cccs2)[C@@H](C)CN([C@H](C)CO)C(=O)c2cc(NS(=O)(=O)c3cccs3)ccc2O1	nt	-3	59*	-1	nt	-4
C[C@@H]1CN([C@H](C)CO)C(=O)c2cc(C3=CCCC3)cnc2O[C@@H]1CN(C)C(=O)Nc1ccccc1	47	1	34*	-1	nt	-2
CCN(C(=O)N(CC)c1ccccc1)c1ccccc1	-4	-1	20*	2	nt	3
Cc1ccc(S(=O)(=O)N(C)C)cc1NC(=O)C(C)OC(=O)c1ccc2c(=O)n3c(nc2c1)CCC3 (stereo not given)	6	0	7	-1	-4	3
CC(C)c1nc2oc3c(NCC4CCCO4)ncnc3c2c2c1COC(C)(C)C2 (stereo not given)	4	nt	nt	0	-2	nt
CCOC(=O)C1=C(COC(=O)Cc2ccccc2[N+](=O)[O-])NC(=O)NC1C (stereo not given)	-4	-1	38*	0	1	1
COc1ccccc1CN1[C@H](CO)[C@@H]2c3ccccc3N(C(=O)C3CC3)C[C@@H]21	11	-3	-6	1	nt	3
COCC(=O)NC[C@H]1N[C@H](CO)[C@H]1c1ccc(C2=CCCC2)cc1	13	1	1	97*	nt	nt
CCN1[C@H](C(=O)OC)[C@@H](CO)[C@@H]2Cn3c(ccc(-c4cccc(OC)c4)c3=O)[C@@H]21	-1	-1	-3	2	nt	nt
CNC[C@H]1Oc2c(NC(=O)c3ccc(-c4nccs4)cc3)cccc2C(=O)N([C@H](C)CO)C[C@H]1C	-7	-3	41*	-2	nt	-3
CO[C@H]1CN(C)C(=O)c2cc(NC(=O)C3CC3)ccc2OC[C@@H](C)N(C)C[C@H]1C	11	-1	1	-8	nt	3
O=C(C1CC1)N1CC[C@H]2[C@H](CO)Nc3ccc(-c4ccc(F)cc4)cc3[C@H]21	10	2	3	5	nt	-3
CCc1cnc(N2[C@@H](C#N)[C@@H](c3ccccc3C3=CCCC3)[C@@H]2CO)s1	nt	0	20*	nt	nt	1
C[C@@H]1CCCCO[C@H](CN(C)C(=O)CCC(F)(F)F)[C@H](C)CN([C@@H](C)CO)C(=O)c2cc(NC(=O)Nc3ccc4c(c3)OCO4)ccc2O1	55	0	26*	2	nt	-2
C[C@@H]1CN([C@@H](C)CO)C(=O)Cc2cc(NS(=O)(=O)c3cccs3)ccc2O[C@@H]1CN(C)Cc1ccc(-c2ccccc2)cc1	42	1	44*	3	nt	-2
CO[C@H](CN(C)C(=O)C1CCOCC1)[C@@H](C)CN(C(=O)Nc1ccc(F)cc1)[C@H](C)CO	3	0	5	-5	nt	-4
CN(C)CC(=O)Nc1ccc2c(c1)[C@H]1C[C@H](CC(=O)NCc3ccncc3)O[C@H](CO)[C@H]1O2	0	1	4	7	nt	-3
COCC(=O)Nc1ccc2c(c1)[C@@H]1C[C@H](CC(=O)NC3CCCCC3)O[C@H](CO)[C@@H]1O2	-1	4	56*	53	nt	2
COC(=O)c1ccc(Cn2cc(C(F)(F)F)ccc2=O)cc1	nt	4	1	nt	5	1
SMILES	Statin myotox sup	F508del corr	DENV2 CPE rescue	Cneo AK release	PDI inh	ERp5 inh
O=C(C[C@H]1C=C[C@@H](NC(=O)Nc2ccccc2F)[C@@H](CO)O1)NCc1ccccc1	nt	-1	?	nt	nt	-2
CN1CCN(C(=O)c2ccc(CN(c3ccccc3)S(=O)(=O)c3ccccc3)cc2)CC1	4	12*	-4	-1	3	-2
COc1ccc(S(=O)(=O)N2CCC(C(=O)NCCC(=O)NCc3ccncc3)CC2)cc1	10	1	-2	-4	0	0
O=C(C[C@H]1CC[C@H](NC(=O)c2ccccn2)[C@@H](CO)O1)NCc1cc(F)cc(F)c1	-1	2	0	4	nt	4
COc1ccc2c3c([nH]c2c1)[C@@H](CO)N(C(=O)Nc1ccc(F)cc1)CC31CCN(C(=O)Nc2ccc3c(c2)OCO3)CC1	nt	0	6	nt	nt	-6
COc1ccc(NC(=O)N(C)C[C@@H]2Oc3ccc(NS(C)(=O)=O)cc3CC(=O)N([C@H](C)CO)C[C@@H]2C)cc1	4	-1	34*	-1	nt	14
C[C@@H]1CCCCO[C@@H](CN(C)Cc2ccc3c(c2)OCO3)[C@H](C)CN([C@H](C)CO)C(=O)c2cc(NC(=O)Nc3cccc4ccccc34)ccc2O1	-559	0	-24	5	nt	nt
COc1ccc(Nc2ncnc3c2cnn3Cc2ccc(C)cc2)cc1	68*	nt	nt	2	-4	nt
CCO[C@H]1OC(C(=O)NC2CC2)=C[C@@H](c2ccc(C(F)(F)F)cc2)[C@@H]1CCCO	-24	0	25*!	-5	-4	2
COc1ccccc1S(=O)(=O)N(C)C[C@H]1Oc2cc(C#CCC(C)C)ccc2S(=O)(=O)N([C@@H](C)CO)C[C@@H]1C	-49	0	103*	49	nt	-3
CCC(N=c1cc(-c2ccc(OC)c(OC)c2)oc2ccc(C)cc12)C(=O)O (stereo not given)	nt	1	22*	nt	3	5
CCCCC(=O)Nc1ccc(NC(=O)c2ccccc2OC)cn1	-10	nt	nt	1	-3	nt
C=CC[C@H](CC(=O)N(CCO)Cc1ccccc1)C(=O)N[C@H](COC(=O)[C@@H](CC=C)CC(=O)OC(C)(C)C)Cc1c[nH]c2ccccc12	3	1	14	0	5	-3

Screens (PubChem BioAssay)
